Results on 10 molecules are retold here after PubChem BioAssay AID488885 (Broad Institute, 2010).

Results filed as inconclusive are left out. The source made the active and inactive calls.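 How the source made its calls: active means compounds raising caspase signal whose fitted half-max concentration is within ten times the top valid dose; inconclusive means flat curve with moderate caspase rise, or unreliable fit; inactive means flat near zero, too weak, or opposite direction.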

Tested on in one assay: not listed separately
Nature of the assay: apoptosis induction, Mcl1-reliant cancer line – cell-based, HMC1-8 Mcl1-dependent, CaspaseGlo luminescence, dry powder, selectivity assay for A1 inhibitor project, dose response (AID 488885). Particulars: HMC1-8 (Mcl1-dependent) caspase activation, CaspaseGlo luminescence, 4 h; at 150 µM (top of the series). The procedure, abridged:
(§1)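 Material: Low-A1 HMC 1-8 human cancer cells; Amount: 2500 cells per well; Detection: luminescence with CaspaseGlo reagent; Times: 4 h compound at 37 °C, 1 h reagent at room temperature; Buffer or medium: RPMI-1640, 10% FBS; Doses: test compound delivered to cells by pin transfer.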
Consider `CC(=O)OC(C)(C)/C=C/C(=O)[C@](C)(O)C1[C@H](O)C[C@@]2(C)C3CC=C4C(C[C@H](O)C(=O)C4(C)C)[C@]3(C)C(=O)C[C@]12C` (stereo not given in full), for which the caspase activation was 17.2% (inactive).
On the same count and under the same terms, the same measure for `O=C(CCl)N=c1sccn1Cc1ccccc1Cl`: -18.4% (inactive).
For the molecule `Cn1c(=NC(=O)CCl)sc2ccccc21`, the caspase activation is -4.38% (inactive).
`C/C1=C/C(=O)O[C@@H]2C[C@@H](CC[C@H](C)/C=C\CC1)O[C@@](O)(C1CSC(=O)N1)C2` (stereo not given in full): the caspase activation was 3.84% (inactive).
The same measure, in the same setting: then `C=C1[C@@H](C)[C@H]2[C@H](Cc3ccccc3)NC(=O)[C@]23[C@H](OC(C)=O)/C=C/[C@](C)(O)C(=O)[C@@H](C)C/C=C/[C@H]3[C@@H]1O`, with -0.0184% (inactive).
On the same count and under the same terms, the same measure for `C=C1[C@@H](C)[C@H]2[C@H](Cc3ccccc3)NC(=O)[C@]23OC(=O)/C=C\[C@H](O)CCC[C@@H](C)C/C=C/[C@H]3[C@@H]1O`: 4.5% (inactive); for `Cc1ccc(Sc2c([N+](=O)[O-])c(=O)n(C)c3ccccc23)cc1`: -9.5% (inactive); for `O=C(Oc1cccc(/C=N/Nc2nc(Nc3ccccc3)nc(N3CCOCC3)n2)c1)c1ccco1`: 3.81% (inactive).
For `COc1cc(/C=C(/C#N)c2nc3ccccc3[nH]2)ccc1OCC(=O)Nc1ccccc1C(C)C`, the caspase activation was 13.5% (inactive).

For the next assay, the system named is HMC1-8 (Mcl1-dependent) caspase activation, CaspaseGlo luminescence, 4 h. Described as above.
Settings: not given
The method, boiled down: as §1
As to `CC(C)(C)n1nc(-c2ccc(Cl)cc2)c2c(N)ncnc21`, the AC50 was 44.9 µM.

A word on the AC50: it is the concentration giving half of the maximal activity seen.
